Data reported in ChEMBL document CHEMBL3098111, “Discovery of 2,5-diarylnicotinamides as selective orexin-2 receptor antagonists (2-SORAs)” (Bioorg Med Chem Lett, 2013).
Activity calls are given as the source filed them. The calls are words filed in the database; no cut-off is given here.

What was measured:
Bos taurus = species: Bos taurus; experiment: Inhibition of bovine PDE1 at 100 uM relative to control
Rattus norvegicus [1] = species: Rattus norvegicus; experiment: Inhibition of rat strychnine-sensitive glycine receptor at 10 uM relative to control
[2] = target: Prostaglandin D2 receptor (Homo sapiens) (UniProt Q13258); experiment: Inhibition of human prostanoid DP receptor at 10 uM relative to control
Cavia porcellus [3] = species: Cavia porcellus; experiment: Inhibition of guinea pig adenosine transporter at 10 nM relative to control
Oryctolagus cuniculus = species: Oryctolagus cuniculus; experiment: Inhibition of rabbit monoamine transporter at 10 uM relative to control
[4] = target: Cholecystokinin receptor type A (Homo sapiens) (UniProt P32238); experiment: Inhibition of human CCKA receptor at 10 uM relative to control
[5] = target: Tyrosine 3-monooxygenase (Rattus norvegicus) (UniProt P04177); experiment: Inhibition of rat tyrosine hydroxylase at 10 uM relative to control
[6] = target: Nitric oxide synthase, inducible (Mus musculus) (UniProt P29477); experiment: Inhibition of mouse iNOS at 10 uM relative to control
D(3) dopamine receptor = D(3) dopamine receptor (Homo sapiens, UniProt P35462); experiment: Inhibition of human dopamine D3 receptor at 0.1 uM relative to control
Rattus norvegicus [7] = species: Rattus norvegicus; experiment: Inhibition of rat AMPA receptor at 10 uM relative to control
[8] = target: Cannabinoid receptor 1 (Homo sapiens) (UniProt P21554); experiment: Inhibition of human CB1 receptor at 10 uM relative to control
Rattus norvegicus [9] = experiment: Antiinsomnic activity in rat EEG model assessed as decrease in active wake time at 15 mg/kg, po; type: functional, organism-based; set-up: dose 15 mg/kg
Summary of the method: (§1)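 Rats with EEG telemetry given 15 mg/kg orally during their active period, vehicle 20% Vitamin E TPGS in water. Sleep architecture (active wake, light sleep, delta and REM sleep) scored from EEG.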

Caspase-1 (Homo sapiens) = Caspase-1 (Homo sapiens) (UniProt P29466); experiment: Inhibition of human caspase 1 at 10 uM relative to control
Rattus norvegicus [10] = species: Rattus norvegicus; experiment: Inhibition of rat ATP-sensitive potassium channel at 10 uM relative to control
[11] = target: 5-hydroxytryptamine receptor 1B (Rattus norvegicus) (UniProt P28564); experiment: Inhibition of rat 5-HT1B receptor at 10 nM relative to control
[12] = target: 5-hydroxytryptamine receptor 6 (Homo sapiens) (UniProt P50406); experiment: Inhibition of human 5-HT6 receptor at 10 uM relative to control
[13] = target: Endothelin-converting enzyme 1 (Homo sapiens) (UniProt P42892); experiment: Inhibition of human ECE-1 at 10 uM relative to control
[14] = target: Somatostatin receptor type 1 (Homo sapiens) (UniProt P30872); experiment: Inhibition of human SST1 receptor at 10 uM relative to control
[15] = target: Glutamate NMDA receptor (Rattus norvegicus) (UniProt P35439+Q00959+Q00960+Q00961+Q62645+Q8VHN2+Q9R1M7); experiment: Inhibition of rat NMDA receptor phencyclidine binding site at 10 uM relative to control; type: protein-complex assay
[16] = target: Prostaglandin E2 receptor EP4 subtype (Homo sapiens) (UniProt P35408); experiment: Inhibition of human prostanoid EP4 receptor at 10 uM relative to control
Rattus norvegicus [17] = experiment: Antiinsomnic activity in rat EEG model assessed as increase in REM sleep time at 15 mg/kg, po; type: functional, organism-based; set-up: dose 15 mg/kg; summary of the method: as §1
Mu-type opioid receptor = Mu-type opioid receptor (Homo sapiens, UniProt P35372); experiment: Inhibition of human mu opioid receptor at 1 uM relative to control
Rattus norvegicus [18] = species: Rattus norvegicus; experiment: Inhibition of rat sodium channel site 2 at 10 uM relative to control
[19] = target: D(4) dopamine receptor (Homo sapiens) (UniProt P21917); experiment: Inhibition of human dopamine D4.4 receptor at 10 uM relative to control
[20] = target: 5-hydroxytryptamine receptor 2B (Homo sapiens, UniProt P41595); experiment: Inhibition of human 5-HT2B receptor at 0.1 uM relative to control
[21] = target: Estrogen receptor beta (Homo sapiens) (UniProt Q92731); experiment: Inhibition of human ERbeta receptor at 10 uM relative to control
[22] = target: Natriuretic peptides A (Cavia porcellus) (UniProt P27596); experiment: Inhibition of guinea pig atrial natriuretic factor at 10 uM relative to control; settings: Cardiac atrium
[23] = target: Histamine H4 receptor (Homo sapiens) (UniProt Q9H3N8); experiment: Inhibition of human histamine H4 receptor at 10 uM relative to control
[24] = target: Polyunsaturated fatty acid 5-lipoxygenase (Homo sapiens) (UniProt P09917); experiment: Inhibition of human 5-lipoxygenase at 10 uM relative to control
[25] = target: Vasopressin V2 receptor (Homo sapiens) (UniProt P30518); experiment: Inhibition of human V2 receptor at 10 uM relative to control
Rattus norvegicus [26] = experiment: Antiinsomnic activity in rat EEG model assessed as decrease in light sleep time at 15 mg/kg, po; type: functional, organism-based; set-up: dose 15 mg/kg; summary of the method: as §1
[27] = target: Galanin receptor type 1 (Homo sapiens) (UniProt P47211); experiment: Inhibition of human GAL1 receptor at 10 uM relative to control
[28] = target: Receptor-type tyrosine-protein phosphatase C (Homo sapiens) (UniProt P08575); experiment: Inhibition of human CD45 at 10 uM relative to control
[29] = target: Cathepsin G (Homo sapiens) (UniProt P08311); experiment: Inhibition of human cathepsin G at 10 uM relative to control
[30] = target: Muscarinic acetylcholine receptor M2 (Homo sapiens) (UniProt P08172); experiment: Inhibition of human muscarinic M2 receptor at 10 uM relative to control
[31] = target: Neurotensin receptor type 1 (Homo sapiens) (UniProt P30989); experiment: Inhibition of human NT1 receptor at 10 uM relative to control
Cavia porcellus [32] = species: Cavia porcellus; experiment: Inhibition of guinea pig adenosine transporter at 10 uM relative to control
[33] = target: Histamine H1 receptor (Homo sapiens) (UniProt P35367); experiment: Inhibition of human histamine H1 receptor at 10 uM relative to control
[34] = target: Pro-epidermal growth factor (Homo sapiens) (UniProt P01133); experiment: Inhibition of human EGF at 10 uM relative to control
[35] = target: Proto-oncogene tyrosine-protein kinase Src (Homo sapiens) (UniProt P12931); experiment: Inhibition of human SRC at 10 uM relative to control
[36] = target: Calcitonin gene-related peptide type 1 receptor (Homo sapiens) (UniProt Q16602); experiment: Inhibition of human CGRP1 at 10 uM relative to control
[37] = target: Polyunsaturated fatty acid lipoxygenase ALOX12 (Homo sapiens) (UniProt P18054); experiment: Inhibition of human 12-lipoxygenase at 10 uM relative to control
[38] = target: Alpha-2B adrenergic receptor (Homo sapiens) (UniProt P18089); experiment: Inhibition of human alpha2B adrenergic receptor at 10 uM relative to control
[39] = target: Alpha-1D adrenergic receptor (Homo sapiens) (UniProt P25100); experiment: Inhibition of human alpha1D adrenergic receptor at 10 uM relative to control
Caspase-7 (Homo sapiens) = Caspase-7 (Homo sapiens) (UniProt P55210); experiment: Inhibition of human caspase 7 at 10 uM relative to control

Nitric oxide synthase, inducible (Mus musculus), sequence (P29477 whole entry): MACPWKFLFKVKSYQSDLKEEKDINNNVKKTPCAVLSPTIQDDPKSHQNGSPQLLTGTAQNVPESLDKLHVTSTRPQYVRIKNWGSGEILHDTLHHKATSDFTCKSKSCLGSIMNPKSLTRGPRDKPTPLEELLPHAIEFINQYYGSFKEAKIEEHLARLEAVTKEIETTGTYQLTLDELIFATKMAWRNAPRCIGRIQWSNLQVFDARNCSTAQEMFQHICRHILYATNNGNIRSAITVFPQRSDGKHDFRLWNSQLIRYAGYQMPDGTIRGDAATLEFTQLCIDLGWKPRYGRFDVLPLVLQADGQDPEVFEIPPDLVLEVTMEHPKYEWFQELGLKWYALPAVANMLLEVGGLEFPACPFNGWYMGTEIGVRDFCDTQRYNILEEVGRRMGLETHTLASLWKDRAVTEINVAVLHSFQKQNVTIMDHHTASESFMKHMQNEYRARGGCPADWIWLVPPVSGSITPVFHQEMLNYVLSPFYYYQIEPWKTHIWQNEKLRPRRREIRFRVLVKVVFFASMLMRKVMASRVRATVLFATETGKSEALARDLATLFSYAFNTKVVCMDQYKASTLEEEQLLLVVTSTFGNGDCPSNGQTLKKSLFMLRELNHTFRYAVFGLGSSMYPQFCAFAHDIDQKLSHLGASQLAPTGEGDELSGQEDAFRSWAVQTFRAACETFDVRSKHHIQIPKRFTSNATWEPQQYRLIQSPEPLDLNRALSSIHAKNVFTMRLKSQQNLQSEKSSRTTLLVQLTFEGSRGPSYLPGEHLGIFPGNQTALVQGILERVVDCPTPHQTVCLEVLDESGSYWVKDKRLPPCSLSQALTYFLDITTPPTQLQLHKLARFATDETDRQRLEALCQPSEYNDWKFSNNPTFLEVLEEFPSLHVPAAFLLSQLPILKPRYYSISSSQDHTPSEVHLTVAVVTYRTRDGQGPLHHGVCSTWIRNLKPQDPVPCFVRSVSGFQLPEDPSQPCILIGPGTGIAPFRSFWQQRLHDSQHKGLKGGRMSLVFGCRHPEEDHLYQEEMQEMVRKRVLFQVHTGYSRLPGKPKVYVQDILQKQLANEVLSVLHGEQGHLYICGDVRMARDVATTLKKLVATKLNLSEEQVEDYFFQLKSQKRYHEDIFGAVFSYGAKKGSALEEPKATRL
Histamine H4 receptor (Homo sapiens), sequence (Q9H3N8 whole entry): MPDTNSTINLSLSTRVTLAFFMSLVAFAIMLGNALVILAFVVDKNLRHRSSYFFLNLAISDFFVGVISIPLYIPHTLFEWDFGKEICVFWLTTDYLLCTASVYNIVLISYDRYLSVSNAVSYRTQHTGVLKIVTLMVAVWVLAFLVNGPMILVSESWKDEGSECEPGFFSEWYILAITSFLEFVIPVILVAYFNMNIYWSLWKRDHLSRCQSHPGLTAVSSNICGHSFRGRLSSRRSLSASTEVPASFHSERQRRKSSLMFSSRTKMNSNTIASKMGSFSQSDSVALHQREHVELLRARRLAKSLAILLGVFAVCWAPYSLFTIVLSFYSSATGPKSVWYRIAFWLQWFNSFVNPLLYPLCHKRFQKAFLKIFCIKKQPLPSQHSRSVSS
Galanin receptor type 1 (Homo sapiens), sequence (P47211 whole entry): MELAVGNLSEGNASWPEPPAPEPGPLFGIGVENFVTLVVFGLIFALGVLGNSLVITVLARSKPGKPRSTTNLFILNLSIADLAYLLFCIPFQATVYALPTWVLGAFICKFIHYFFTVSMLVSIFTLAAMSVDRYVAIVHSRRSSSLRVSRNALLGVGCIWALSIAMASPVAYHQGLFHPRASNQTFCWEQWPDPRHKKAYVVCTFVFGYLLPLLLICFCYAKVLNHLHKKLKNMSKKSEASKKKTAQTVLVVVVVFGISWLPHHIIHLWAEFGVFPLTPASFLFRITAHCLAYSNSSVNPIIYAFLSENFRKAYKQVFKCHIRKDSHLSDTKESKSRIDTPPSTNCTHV
Histamine H1 receptor (Homo sapiens), sequence (P35367 whole entry): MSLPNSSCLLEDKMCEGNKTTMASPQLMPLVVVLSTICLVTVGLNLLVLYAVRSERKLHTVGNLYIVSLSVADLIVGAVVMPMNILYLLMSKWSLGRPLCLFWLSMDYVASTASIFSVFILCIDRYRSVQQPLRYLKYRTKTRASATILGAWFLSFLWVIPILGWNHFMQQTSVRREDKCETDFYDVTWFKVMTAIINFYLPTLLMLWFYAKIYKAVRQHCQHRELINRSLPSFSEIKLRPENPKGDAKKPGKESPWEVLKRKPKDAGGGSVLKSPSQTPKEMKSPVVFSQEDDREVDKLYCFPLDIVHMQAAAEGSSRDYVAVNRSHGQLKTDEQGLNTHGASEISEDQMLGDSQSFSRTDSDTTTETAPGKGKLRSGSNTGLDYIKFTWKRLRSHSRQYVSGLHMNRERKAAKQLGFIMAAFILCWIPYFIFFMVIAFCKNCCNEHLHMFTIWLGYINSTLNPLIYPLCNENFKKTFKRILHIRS
Proto-oncogene tyrosine-protein kinase Src (Homo sapiens), sequence (P12931 2-536 limits assumed): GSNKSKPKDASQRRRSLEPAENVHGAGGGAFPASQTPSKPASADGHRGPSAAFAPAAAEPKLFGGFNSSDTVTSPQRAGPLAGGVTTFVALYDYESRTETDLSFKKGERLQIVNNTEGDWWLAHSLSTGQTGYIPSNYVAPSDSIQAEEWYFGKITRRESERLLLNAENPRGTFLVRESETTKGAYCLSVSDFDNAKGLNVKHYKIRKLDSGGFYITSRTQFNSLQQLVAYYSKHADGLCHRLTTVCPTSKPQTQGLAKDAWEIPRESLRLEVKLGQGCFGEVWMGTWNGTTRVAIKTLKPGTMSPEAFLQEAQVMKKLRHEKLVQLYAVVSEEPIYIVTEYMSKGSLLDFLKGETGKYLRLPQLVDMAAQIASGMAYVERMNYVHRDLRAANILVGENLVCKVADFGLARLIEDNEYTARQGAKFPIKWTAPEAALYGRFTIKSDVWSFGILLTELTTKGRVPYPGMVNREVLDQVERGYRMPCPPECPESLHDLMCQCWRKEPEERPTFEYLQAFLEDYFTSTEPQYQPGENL
D(4) dopamine receptor (Homo sapiens), sequence (P21917 whole entry): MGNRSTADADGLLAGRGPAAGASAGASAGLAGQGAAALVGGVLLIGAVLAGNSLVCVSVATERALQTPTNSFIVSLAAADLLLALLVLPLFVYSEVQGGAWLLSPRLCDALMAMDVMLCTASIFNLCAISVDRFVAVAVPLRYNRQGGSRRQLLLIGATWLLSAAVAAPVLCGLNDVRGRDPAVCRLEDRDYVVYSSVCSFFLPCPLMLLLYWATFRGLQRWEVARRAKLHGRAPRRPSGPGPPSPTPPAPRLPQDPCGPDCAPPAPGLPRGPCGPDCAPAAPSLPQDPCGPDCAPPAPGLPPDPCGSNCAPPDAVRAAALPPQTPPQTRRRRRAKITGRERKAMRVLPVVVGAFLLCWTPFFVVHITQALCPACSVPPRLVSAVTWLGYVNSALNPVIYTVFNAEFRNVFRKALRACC
5-hydroxytryptamine receptor 1B (Rattus norvegicus), sequence (P28564 whole entry): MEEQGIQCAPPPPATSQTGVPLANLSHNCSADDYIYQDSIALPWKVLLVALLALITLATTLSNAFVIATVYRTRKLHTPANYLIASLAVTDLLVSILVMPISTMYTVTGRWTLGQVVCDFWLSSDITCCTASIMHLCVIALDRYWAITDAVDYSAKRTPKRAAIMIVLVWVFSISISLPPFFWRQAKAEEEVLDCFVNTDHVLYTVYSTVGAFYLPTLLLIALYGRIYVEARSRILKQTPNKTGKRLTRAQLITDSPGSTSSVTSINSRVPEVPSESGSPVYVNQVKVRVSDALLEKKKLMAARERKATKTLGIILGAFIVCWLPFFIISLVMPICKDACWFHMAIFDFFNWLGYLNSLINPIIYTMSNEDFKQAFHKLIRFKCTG
D(3) dopamine receptor, sequence (P35462 whole entry): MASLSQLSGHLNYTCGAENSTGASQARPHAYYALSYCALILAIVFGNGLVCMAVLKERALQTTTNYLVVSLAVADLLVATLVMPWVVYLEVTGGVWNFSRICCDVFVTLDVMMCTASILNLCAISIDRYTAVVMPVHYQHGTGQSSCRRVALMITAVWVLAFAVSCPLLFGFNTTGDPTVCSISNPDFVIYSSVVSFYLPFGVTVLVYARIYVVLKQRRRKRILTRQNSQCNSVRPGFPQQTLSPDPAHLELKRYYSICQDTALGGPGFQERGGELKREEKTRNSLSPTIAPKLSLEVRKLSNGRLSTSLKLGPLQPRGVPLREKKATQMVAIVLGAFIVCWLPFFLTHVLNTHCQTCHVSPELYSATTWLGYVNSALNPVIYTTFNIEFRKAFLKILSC
Alpha-1D adrenergic receptor (Homo sapiens), sequence (P25100 whole entry): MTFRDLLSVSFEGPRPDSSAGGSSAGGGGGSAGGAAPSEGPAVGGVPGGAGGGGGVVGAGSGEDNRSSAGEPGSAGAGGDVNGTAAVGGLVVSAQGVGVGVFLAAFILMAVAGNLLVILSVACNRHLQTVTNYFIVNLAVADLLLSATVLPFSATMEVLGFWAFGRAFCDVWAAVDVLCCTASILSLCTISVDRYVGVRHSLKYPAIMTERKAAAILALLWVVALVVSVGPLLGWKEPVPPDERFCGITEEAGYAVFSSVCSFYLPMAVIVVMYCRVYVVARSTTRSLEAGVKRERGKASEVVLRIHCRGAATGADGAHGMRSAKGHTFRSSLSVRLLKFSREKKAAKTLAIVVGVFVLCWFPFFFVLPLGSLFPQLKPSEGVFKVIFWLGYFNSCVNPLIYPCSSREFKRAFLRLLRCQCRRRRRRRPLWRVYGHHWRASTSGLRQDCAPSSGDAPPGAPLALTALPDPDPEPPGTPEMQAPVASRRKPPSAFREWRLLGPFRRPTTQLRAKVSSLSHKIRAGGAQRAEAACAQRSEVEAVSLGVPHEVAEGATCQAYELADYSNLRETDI
Natriuretic peptides A (Cavia porcellus), sequence (P27596 whole entry): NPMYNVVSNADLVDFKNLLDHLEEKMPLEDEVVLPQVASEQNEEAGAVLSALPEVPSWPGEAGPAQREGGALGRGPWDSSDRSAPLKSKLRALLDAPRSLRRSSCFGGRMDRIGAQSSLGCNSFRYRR

## COc1ccc(CNC(=O)c2cc(-c3cc(Cl)cc(Cl)c3)cnc2-c2cccnc2)cc1OC
Bos taurus
  inhibition: -3%
Rattus norvegicus [1]
  inhibition: -5%
[2]
  inhibition: 16%
Cavia porcellus [3]
  inhibition: 2%
Oryctolagus cuniculus
  inhibition: 52%
[4]
  inhibition: 9%
[5]
  inhibition: -3%
[6]
  inhibition: 2%
D(3) dopamine receptor
  inhibition: 3%
Rattus norvegicus [7]
  inhibition: 9%
[8]
  inhibition: 10%
Rattus norvegicus [9]
  Activity: Active
Caspase-1 (Homo sapiens)
  inhibition: 4%
Rattus norvegicus [10]
  inhibition: 0%
[11]
  inhibition: -4%
[12]
  inhibition: -8%
[13]
  inhibition: -10%
[14]
  inhibition: 14%
[15]
  inhibition: 5%
[16]
  inhibition: 19%
Rattus norvegicus [17]
  Activity: Active
Mu-type opioid receptor
  inhibition: 26%
Rattus norvegicus [18]
  inhibition: 39%
[19]
  inhibition: 3%
[20]
  inhibition: 6%
[21]
  inhibition: -7%
[22]
  inhibition: 1%
[23]
  inhibition: 9%
[24]
  inhibition: 44%
[25]
  inhibition: 0%
Rattus norvegicus [26]
  Activity: Active
[27]
  inhibition: 3%
[28]
  inhibition: -1%
[29]
  inhibition: -8%
[30]
  inhibition: -8%
[31]
  inhibition: 21%
Cavia porcellus [32]
  inhibition: 69%
[33]
  inhibition: 10%
[34]
  inhibition: 7%
[35]
  inhibition: -5%
[36]
  inhibition: -10%
[37]
  inhibition: 11%
[38]
  inhibition: 34%
[39]
  inhibition: 26%
Caspase-7 (Homo sapiens)
  inhibition: 1%
